Source: ChEMBL document CHEMBL2321832, “A Fluorescent Styrylquinoline with Combined Therapeutic and Diagnostic Activities against Alzheimer's and Prion Diseases” (ACS Med Chem Lett, 2013)
The source made the active and inactive calls. The calls are words filed in the database; no cut-off is given here.

Experiments:
[1] = molecular target: Amyloid-beta precursor protein (Homo sapiens) (UniProt P05067); assay: Inhibition of amyloid beta (1 to 42) (unknown origin) fibril formation at 1:1 compound to amyloid beta ratio after 24 hrs by Thioflavin T-based fluorometric assay
[2] = Permeability of the compound assessed as diffusion from donor plate through porcine brain lipid membrane into acceptor plate at pH 7.4 by PAMPA method; type: ADME; conditions: pig, read-out: permeability
In short: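 PAMPA permeability (Pe) reported as mean ± SD of two experiments. CNS+ assigned when Pe > 3.74 × 10⁻⁶ cm s⁻¹; CNS+/− when Pe lies between 3.74 × 10⁻⁶ and 1.50 × 10⁻⁶ cm s⁻¹.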

ScGT1 [3] = assay: Antiprion activity against scrapie prion protein (unknown origin) infected in mouse ScGT1 cells assessed as decrease in PrPSc accumulation after 5 days measured following PK digestion by Western blot analysis; type: cell-based
[4] = Antiprion activity against scrapie prion protein (unknown origin) infected in mouse ScGT1 cells assessed as inhibition of PrPSc replication by ELISA; type: cell-based
[5] = molecular target: Major prion protein (Mus musculus) (UniProt P04925); assay: Inhibition of mouse PrP (23-230) fibril formation assessed as extension of lag phase at 50 uM by amyloid seeding assay
[6] = Cytotoxicity against mouse ScGT1 cells assessed as cell viability at 1 uM after 5 days by fluorescence plate reader analysis; type: cell-based; conditions: read-out: Activity
[7] = Cytotoxicity against mouse ScGT1 cells assessed as cell viability at EC50 concentration after 5 days by fluorescence plate reader analysis; type: cell-based; conditions: read-out: Activity
[8] = molecular target: Amyloid-beta precursor protein (Homo sapiens) (UniProt P05067); assay: Binding affinity to pre-aggregated amyloid beta (1 to 42) (unknown origin) at 25 nM by Thioflavin T-based fluorometric assay
ScGT1 [9] = assay: Binding affinity to PK-resistant scrapie prion protein (unknown origin) aggregate in mouse ScGT1 cells at 0.25 mM measured following PK digestion by fluorescence microscopy; type: cell-based
In short: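 ScGT1 cells stained with 3·HCl at 0.25 mM after a proteinase K digestion step that removes PK-sensitive PrP^C. Uninfected GT1 cells processed the same way serve as control. Imaged by fluorescence microscopy, mainly with the FITC filter set and confirmed with the ThS filter set.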

[10] = Cytotoxicity against mouse ScGT1 cells assessed as cell viability at 10 uM after 5 days by fluorescence plate reader analysis; type: cell-based; conditions: read-out: Activity
[11] = molecular target: Amyloid-beta precursor protein (Homo sapiens) (UniProt P05067); assay: Displacement of Thioflavin-T from pre-aggregated amyloid beta (1 to 42) (unknown origin) at >25 nM by fluorometric assay
[12] = molecular target: Amyloid-beta precursor protein (Homo sapiens) (UniProt P05067); assay: Binding affinity to pre-aggregated amyloid beta (1 to 42) (unknown origin) assessed as hyperchromic effect at 5 uM by fluorescence analysis
In short: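 Emission spectra of compound (5 μM) recorded in 10 mM phosphate buffer, pH 7.4, with and without aggregated Aβ42 (3 μM).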

[13] = molecular target: Amyloid-beta precursor protein (Homo sapiens) (UniProt P05067); assay: Binding affinity to amyloid beta (1 to 42) (unknown origin) at 0.5 uM by fluorescence analysis
ScGT1 [14] = assay: Binding affinity to scrapie prion protein (unknown origin) aggregate in mouse ScGT1 cells at 0.84 mM measured following denaturation with 6 M guanidinium chloride by fluorescence microscopy; type: cell-based
In short: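 Cells denatured with 6 M guanidinium chloride, then stained with 3·HCl at 0.84 mM (0.025%). Uninfected GT1 cells, with or without denaturation, serve as control. Imaged by fluorescence microscopy with FITC and ThS filter sets, nuclei counterstained with DAPI. Pattern compared with 0.025% Thioflavin S staining. A second line, ScN2a, was also used.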

Major prion protein (Mus musculus), sequence (P04925 whole entry): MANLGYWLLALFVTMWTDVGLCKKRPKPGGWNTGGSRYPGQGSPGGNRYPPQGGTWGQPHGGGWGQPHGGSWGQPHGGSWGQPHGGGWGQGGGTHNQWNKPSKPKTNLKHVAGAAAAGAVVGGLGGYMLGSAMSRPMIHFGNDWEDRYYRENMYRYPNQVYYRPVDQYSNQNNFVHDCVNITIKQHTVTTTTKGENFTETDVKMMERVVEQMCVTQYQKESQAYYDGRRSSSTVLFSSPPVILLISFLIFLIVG
Amyloid-beta precursor protein (Homo sapiens), sequence (P05067 whole entry, the tested form may be a part): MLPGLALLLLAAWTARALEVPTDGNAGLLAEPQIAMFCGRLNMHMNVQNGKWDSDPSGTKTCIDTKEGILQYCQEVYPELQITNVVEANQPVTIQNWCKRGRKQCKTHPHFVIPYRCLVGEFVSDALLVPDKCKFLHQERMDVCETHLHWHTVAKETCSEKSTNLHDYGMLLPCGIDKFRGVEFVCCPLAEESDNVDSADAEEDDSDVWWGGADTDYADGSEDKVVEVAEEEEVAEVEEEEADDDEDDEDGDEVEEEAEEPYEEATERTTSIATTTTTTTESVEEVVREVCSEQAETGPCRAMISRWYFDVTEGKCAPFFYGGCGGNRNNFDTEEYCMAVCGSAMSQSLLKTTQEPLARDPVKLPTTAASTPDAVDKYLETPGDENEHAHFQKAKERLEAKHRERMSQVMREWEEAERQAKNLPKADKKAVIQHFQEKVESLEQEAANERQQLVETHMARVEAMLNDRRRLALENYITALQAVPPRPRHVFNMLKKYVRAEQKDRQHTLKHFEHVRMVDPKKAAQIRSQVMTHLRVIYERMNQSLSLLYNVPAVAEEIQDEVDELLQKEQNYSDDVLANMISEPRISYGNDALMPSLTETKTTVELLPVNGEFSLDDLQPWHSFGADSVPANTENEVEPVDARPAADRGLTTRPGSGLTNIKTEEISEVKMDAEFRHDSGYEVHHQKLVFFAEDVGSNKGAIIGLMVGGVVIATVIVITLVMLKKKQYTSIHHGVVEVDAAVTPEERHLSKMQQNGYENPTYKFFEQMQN

| Compound | inhibition [1] | Papp [2] | inhibition (ScGT1 [3]) | EC50 [4] | TIME [5] | viability at 120 h, 1 µM [6] | viability at 120 h [7] | inhibition ([1]; concentration not given here) | Activity [8] | Activity (ScGT1 [9]) | viability at 120 h, 10 µM [10] | Activity [11] | Activity [12] | Activity [13] | Activity (ScGT1 [14]) |
| --- | --- | --- | --- | --- | --- | --- | --- | --- | --- | --- | --- | --- | --- | --- | --- |
| COc1ccc2nc(/C=C/c3ccccc3)ccc2c1 | inactive | 8.5 ×10⁻⁶ cm/s | Dose-dependent effect | 700 nM | > 70 h | 60% | 74.9% | – | – | – | – | – | – | – | – |
| Cc1ccc2nc(/C=C/c3ccc(N)cc3)ccc2c1 | – | 23.1 ×10⁻⁶ cm/s | Dose-dependent effect | 500 nM | > 70 h | > 90% | 94.6% | 42.4% | Active | Active | 60% | Active | Active | Active | Active |
| CCN(CC)CCCC(C)Nc1c2ccc(Cl)cc2nc2ccc(OC)cc12 (centres undefined) [QUINACRINE] | – | – | – | 400 nM | – | – | 100% | – | – | – | – | – | – | – | – |
| Cc1ccc2nc(/C=C/c3ccccc3)ccc2c1 | inactive | 3 ×10⁻⁶ cm/s | Dose-dependent effect | 500 nM | > 70 h | > 90% | 90.5% | – | – | – | – | – | – | – | – |
| COc1cc(/C=C/C(=O)CC(=O)/C=C/c2ccc(O)c(OC)c2)ccc1O | – | – | – | – | – | – | – | 73% | – | – | – | – | – | – | – |
| O=C(CN1CCCC1)Nc1ccc(Cc2ccc(NC(=O)CN3CCCC3)cc2)cc1 | – | – | Dose-dependent effect | 1500 nM | – | – | 93.4% | – | – | – | – | – | – | – | – |
